Activity calls are given as the source filed them. The rule behind the calls is not given here.
How the values were obtained:
[1] = target: Sodium-dependent serotonin transporter (Rattus norvegicus) (UniProt P31652); assay: Inhibition of SERT-mediated 5-HT uptake in Wistar rat brain synaptosomes at 0.2 uM; assay type: subcellular
Rattus norvegicus [2] = assay: Reduction in 5-HT level in Wistar rat brain synaptosomes at 15 mg/kg, ip measured after 4 hrs by fluorometric assay; assay type: functional; design: scale not given: the % may be the effect or the level left; conditions: route intraperitoneal
Mus musculus [3] = assay: Increase in spontaneous locomotor activity in ICR Swiss mouse at 10 mg/kg, ip measured after 30 to 270 mins post compound administration; assay type: functional, organism-based; design: dose 10 mg/kg
How it was run: (§1)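 Male ICR Swiss mice (20-25 g), compound in saline ip, housed three per cage at ≤18 °C. Starting 30 min and 4.5 h after injection, each mouse was placed in a circular actophotometer (25 cm diameter, four photocells, central light) for 30 min. A count was scored per cross of two consecutive beams (locomotion only). Means of at least eight animals per group.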

[4] = Toxicity in ip dosed ICR Swiss mouse; assay type: organism-based; conditions: in vivo
Mus musculus [5] = assay: Increase in spontaneous locomotor activity in ICR Swiss mouse at 10 mg/kg, ip measured after 4 hrs post compound administration; assay type: functional, organism-based; design: dose 10 mg/kg; how it was run: as §1
Rattus norvegicus [6] = assay: Reduction in 5-HT level in Wistar rat brain synaptosomes at 15 mg/kg, ip measured after 24 hrs by fluorometric assay; assay type: functional; design: scale not given: the % may be the effect or the level left; conditions: route intraperitoneal
Rattus norvegicus [7] = assay: Inhibition of SERT-mediated 5-HT uptake in Wistar rat brain at 15 mg/kg, ip measured after 24 hrs; assay type: functional; conditions: route intraperitoneal
How it was run: (§2)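 Male Wistar-derived rats were dosed ip (saline vehicle) and killed 24 h or 7 days later. Whole brains were homogenized in 8 vol 0.25 M sucrose.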

[8] = target: Sodium-dependent serotonin transporter (Rattus norvegicus, UniProt P31652); assay: Inhibition of SERT-mediated 5-HT uptake in Wistar rat brain synaptosomes; assay type: subcellular
Sodium-dependent serotonin transporter, sequence (P31652 whole entry): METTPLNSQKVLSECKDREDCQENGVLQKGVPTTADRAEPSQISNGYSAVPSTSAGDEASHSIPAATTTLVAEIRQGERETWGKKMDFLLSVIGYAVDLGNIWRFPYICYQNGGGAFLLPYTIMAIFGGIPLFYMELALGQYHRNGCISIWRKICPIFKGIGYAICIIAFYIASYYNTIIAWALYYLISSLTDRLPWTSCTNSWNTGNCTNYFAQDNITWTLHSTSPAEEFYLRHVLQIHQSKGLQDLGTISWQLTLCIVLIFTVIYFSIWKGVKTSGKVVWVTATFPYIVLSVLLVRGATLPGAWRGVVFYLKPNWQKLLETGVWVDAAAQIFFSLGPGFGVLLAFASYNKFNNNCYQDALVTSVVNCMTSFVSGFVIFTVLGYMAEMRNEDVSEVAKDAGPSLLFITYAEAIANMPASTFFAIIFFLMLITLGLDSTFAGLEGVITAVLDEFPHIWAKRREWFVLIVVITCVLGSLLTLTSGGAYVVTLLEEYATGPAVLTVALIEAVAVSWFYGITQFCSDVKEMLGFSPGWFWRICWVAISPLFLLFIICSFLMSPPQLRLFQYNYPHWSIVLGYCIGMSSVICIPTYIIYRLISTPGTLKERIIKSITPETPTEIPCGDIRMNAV

Rattus norvegicus [9] = assay: Inhibition of SERT-mediated 5-HT uptake in Wistar rat brain at 15 mg/kg, ip measured after 7 days; assay type: functional; conditions: 168 h, route intraperitoneal; how it was run: as §2
Rattus norvegicus [10] = assay: Reduction in 5-HT level in Wistar rat brain synaptosomes at 15 mg/kg, ip measured after 7 days by fluorometric assay; assay type: functional; design: scale not given: the % may be the effect or the level left; conditions: route intraperitoneal
Rattus norvegicus [11] = organism: Rattus norvegicus; assay: Ratio of PCA IC50 to compound IC50 for MAO in Wistar rat brain using [3H]serotonin as substrate
[12] = Inhibition of MAO in Wistar rat brain using [3H]serotonin as substrate
Rattus norvegicus [13] = assay: Inhibition of SERT-mediated 5-HT uptake in Wistar rat brain at 7.5 mg/kg, ip measured after 24 hrs; assay type: functional; conditions: route intraperitoneal; how it was run: as §2
Rattus norvegicus [14] = assay: Reduction in 5-HT level in Wistar rat brain synaptosomes at 7.5 mg/kg, ip measured after 7 days by fluorometric assay; assay type: functional; design: scale not given: the % may be the effect or the level left; conditions: route intraperitoneal
Rattus norvegicus [15] = assay: Reduction in 5-HT level in Wistar rat brain synaptosomes at 7.5 mg/kg, ip measured after 24 hrs by fluorometric assay; assay type: functional; design: scale not given: the % may be the effect or the level left; conditions: route intraperitoneal
Rattus norvegicus [16] = assay: Inhibition of SERT-mediated 5-HT uptake in Wistar rat brain at 7.5 mg/kg, ip measured after 7 days; assay type: functional; conditions: 168 h, route intraperitoneal; how it was run: as §2
Rattus norvegicus [17] = assay: Reduction in 5-HT level in Wistar rat brain synaptosomes at 7.5 mg/kg, ip measured after 4 hrs by fluorometric assay; assay type: functional; design: scale not given: the % may be the effect or the level left; conditions: route intraperitoneal

Sodium-dependent serotonin transporter (Rattus norvegicus), sequence (P31652 whole entry): as above

| SMILES | inhibition [1] [%] | Activity (Rattus norvegicus [2]) [%] | Activity (Mus musculus [3]) | LD50 [4] [mg/kg] | Activity (Mus musculus [5]) | Activity (Rattus norvegicus [6]) [%] | inhibition in vivo at 15 mg/kg (Rattus norvegicus [7]) [%] | IC50 [8] [nM] | inhibition in vivo at 15 mg/kg (Rattus norvegicus [9]) [%] | Activity (Rattus norvegicus [10]) [%] | Ratio IC50 (Rattus norvegicus [11]) | IC50 [12] [nM] | inhibition in vivo at 7.5 mg/kg (Rattus norvegicus [13]) [%] | Activity (Rattus norvegicus [14]) [%] | Activity (Rattus norvegicus [15]) [%] | inhibition in vivo at 7.5 mg/kg (Rattus norvegicus [16]) [%] | Activity (Rattus norvegicus [17]) [%] |
| --- | --- | --- | --- | --- | --- | --- | --- | --- | --- | --- | --- | --- | --- | --- | --- | --- | --- |
| CC(N)Cc1cccs1.Cl (racemic) | 5.3 | 4.3 | Active | 162 | – | – | – | – | – | – | – | – | – | – | – | – | – |
| CC(N)Cc1ccc(Cl)s1.Cl (racemic) | 17.7 | 14.5 | Active | 113 | Active | 15.4 | 4.1 | – | – | – | – | – | – | – | – | – | – |
| CC(N)Cc1sccc1Cl.Cl (racemic) | 6.6 | 2.8 | inactive | 101 | – | – | – | – | – | – | – | – | – | – | – | – | – |
| CC(N)Cc1cc(Cl)c(Cl)s1.Cl (racemic) | 40.5 | 49.3 | Active | 133 | – | 50.7 | 30.4 | 450 | 32.4 | 41.6 | – | – | – | – | – | – | – |
| CC(N)Cc1scc(Cl)c1Cl.Cl (racemic) | 27.5 | 10.3 | Active | 121 | – | 11.7 | 0.4 | – | – | – | 15 | 250 | – | – | – | – | – |
| CC(N)Cc1sc(Cl)cc1Cl.Cl (racemic) | 19.4 | 12.1 | inactive | 135 | – | 13.3 | 24.5 | – | – | – | – | 2500 | – | – | – | – | – |
| CC(N)Cc1ccc(Cl)cc1.Cl (racemic) | 38.4 | – | – | 64 | Active | – | – | 500 | – | – | – | 3700 | 45.5 | 63.7 | 47.6 | 34.3 | 48.6 |
| CC(N)Cc1cc(Cl)cs1.Cl (racemic) | 18.7 | 22.1 | Active | 128 | – | 18.3 | 6.7 | – | – | – | – | – | – | – | – | – | – |
